High-throughput results: PubChem BioAssay, several laboratories
NPY-Y1 antag – NPY-Y1 receptor antagonists, primary screen, cell-based; 200,000 compounds, 1% hits; Neuropeptide Y receptor type 1 (Homo sapiens), P25929; AID 1040, 2008; HEK293-CNG Y1 cells, membrane potential fluorescence; NPY at EC95, then isoproterenol; inhibition, % at 3.6 µM;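 active means inhibition above the campaign mean inhibition of all tested compounds plus 3 SD, cut at about 20% in these data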
Target sequence (P25929 whole entry, looked up): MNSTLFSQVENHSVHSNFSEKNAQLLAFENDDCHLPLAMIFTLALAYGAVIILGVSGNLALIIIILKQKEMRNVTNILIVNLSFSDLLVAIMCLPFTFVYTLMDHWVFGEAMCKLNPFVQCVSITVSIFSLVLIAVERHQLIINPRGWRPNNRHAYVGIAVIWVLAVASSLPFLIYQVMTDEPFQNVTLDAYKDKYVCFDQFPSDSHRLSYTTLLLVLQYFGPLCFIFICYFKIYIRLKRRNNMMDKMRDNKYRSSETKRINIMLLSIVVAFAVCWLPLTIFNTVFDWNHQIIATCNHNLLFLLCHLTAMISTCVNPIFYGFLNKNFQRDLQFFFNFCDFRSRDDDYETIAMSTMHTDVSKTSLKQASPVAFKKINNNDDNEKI
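Benchmarks – high control isoproterenol alone, low control NPY with isoproterenol · Material – HEK293 Y1/CNG channel cell line · Times – dye 3 h, compound 60 min room temperature, stimulation 45 min · Probe or stimulus – NPY (25 nM), isoproterenol (1 µM), Ro 20-1724 (25 µM) · Evaluation – % inhibition of NPY effect · Signal – fluorescence, membrane potential probe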
NPY Y2 blocker – NPY-Y2 receptor antagonists, primary screen, cell-based; NPY-Y2 expressing cells, antagonist mode; 140,000 compounds, 0.99% hits; inhibition, % at 2.7 µM; in the data active means inhibition above about 17%
RAM network inh – inhibitors of the yeast RAM network, primary screen, dse1pr::URA3 reporter, 5-FOA selection. S. cerevisiae dse1pr::URA3 reporter, 5-FOA growth OD615, 2 d; analog-sensitive cbk1-as2 kinase mutant strain. inhibition, % at 50 µM. 190,000 compounds, 1.8% hits. AID 868, 2007;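 active means inhibition above a set limit, 3 SD over mean compound inhibition, cut at about 8.4% in these data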;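 further: inhibition rescues growth on 5-FOA so higher OD means more RAM inhibition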
INS promoter inh – inhibitors of insulin promoter-driven GFP, primary screen, imaging, TRM-6 cells, eGFP reporter, cell count; 130,000 compounds, 0.9% hits; AID 1273, 2008; inhibition, % at 2 µM; reporter expression induced with tamoxifen;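 active means inhibition above the mean plus 3 SD, with well images judged a real hit on visual review, cut at about 60% in these data, passing the limit was not always enough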
NPY-Y2 PAM-ag – NPY-Y2 potentiators or agonists, primary screen, cell-based; Neuropeptide Y receptor type 2 (Homo sapiens), P49146; cells expressing NPY-Y2, potentiator/agonist read-out; activation, % at 3.6 µM; 220,000 compounds, 0.45% hits; AID 1359, 2008; in the data active means activation above about 27%;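 further: cells stimulated with NPY near EC25 plus isoproterenol at EC100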
NPY-Y1 PAM-ag – NPY-Y1 receptor potentiators or agonists, primary screen, cell-based; Neuropeptide Y receptor type 1 (Homo sapiens), P25929; NPY-Y1 expressing cells, potentiator/agonist activation; activation, % at 3.6 µM; 220,000 compounds, 0.37% hits; AID 1304, 2008; in the data active means activation above about 33%, passing the limit was not always enough;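 further: cells stimulated with NPY at EC10 then isoproterenol at EC100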
A number is an active result; i = inactive; nt = no result shown. In the library only some 3.8% were active in any assay of this set; here they are far more common.

SMILES	NPY-Y1 antag	NPY Y2 blocker	RAM network inh	INS promoter inh	NPY-Y2 PAM-ag	NPY-Y1 PAM-ag
CCCCOc1ccc(S(=O)(=O)NNC(=O)c2cc3ccccc3o2)cc1	i	i	10	i	i	i
CC1OC23CCCCC2C(C#N)(C(=N)O3)C1(C#N)C#N (centres undefined)	i	i	i	77	i	i
O=C(COc1ccccc1C(=O)NCc1ccncc1)Nc1ccc(Br)cc1	i	nt	i	i	i	i
C#Cc1ccc([C@H]2C=C(C(=O)NC3CC3)O[C@@H](OCC)[C@@H]2CCCO)cc1	i	nt	i	nt	i	i
O=C(NCCOc1ccc(F)cc1)c1ccccc1SCc1ccccc1	i	i	9.5	i	i	i
O=C(CSCC(=O)Nc1ccc2ccccc2c1)NCc1ccccc1	i	i	i	nt	i	i
COc1ccc(CN2C(=O)CCC2(C)C(=O)NC2CCCC2)c(OC)c1 (centres undefined)	i	i	i	70	i	i
COCCN(C(=O)CNC(=O)c1cccs1)C(C(=O)NC1CCCC1)c1cccs1 (centres undefined)	i	i	i	i	i	i
CC(=O)N1CCN(C(=O)c2cc(C)nc3ccccc23)CC1	i	nt	i	71	i	i
O=C(NC1CCCCC1)C(c1cccs1)N(C(=O)c1ccccn1)c1ccccc1 (centres undefined)	i	i	9.5	i	i	i
CCC(C)NC(=O)C(=O)NCc1ccccn1 (centres undefined)	i	nt	i	nt	i	i
CCN1C(=O)CC(N2CCN(c3ccc(C(=O)c4ccncc4)cc3)CC2)C1=O (centres undefined)	i	i	i	70	i	i
C=C(C)CSc1nc2ncccc2[nH]1	i	i	i	71	i	i
O=C(CSc1c(Cl)cccc1Cl)N1CCC(c2nc3ccccc3s2)CC1	i	i	9.4	i	i	i
COC(=O)c1cc2oc(C)cc2n1CC(=O)N1CCCc2ccccc21	i	i	i	nt	i	i
N#Cc1c(/N=C/c2ccccc2)oc(-c2ccccc2)c1-c1ccccc1	i	i	i	i	i	i
S=C(Nc1ccc(Cl)cc1)c1nc2ccccc2[nH]1	i	i	i	nt	i	i
COc1ccc(-c2ccnc(SCC(=O)c3ccc(Cl)cc3)n2)cc1	i	i	8.9	nt	i	i
CCCc1nc2ccccc2c2nc(N)nn12	i	i	i	87	i	i
O=C(OCc1ccc([N+](=O)[O-])cc1)C1CC(=O)N(c2ccccc2)C1 (centres undefined)	i	i	i	79	i	i
Cc1cc(Br)ccc1SCC(=O)OC/C(O)=C(\C#N)c1nc2ccccc2[nH]1	nt	nt	nt	nt	i	i
CCC(CC)NC(=O)CN(c1ccccc1OC)S(=O)(=O)c1cccs1	nt	nt	nt	nt	i	i
O=S(=O)(Nc1ccc(C(F)(F)F)cc1)c1cnc[nH]1	i	i	i	nt	i	i
CCCCN(C)C(=O)c1oc2ccc(S(=O)(=O)N3CCCCCC3)cc2c1C	i	i	9.8	i	i	i
COC(=O)C1=C(C)NC(=O)/C1=C\c1cc(C)n(-c2ccccc2C)c1C	i	i	i	71	i	i
SMILES	NPY-Y1 antag	NPY Y2 blocker	RAM network inh	INS promoter inh	NPY-Y2 PAM-ag	NPY-Y1 PAM-ag
O=C(CSc1nc2c(sc3ccccc32)c(=O)n1CCCN1CCCC1)NCc1ccccc1	i	nt	i	nt	i	i
COc1ccc([N+](=O)[O-])cc1NC(=O)CSCc1ccccc1C	i	i	8.6	i	i	i
O=C(O)c1cc(-c2ccco2)nc2ccc(Br)cc12	i	i	i	77	i	i
Cc1ccc(CN(C(=O)Cn2nnc3ccccc32)C(C(=O)NCc2ccco2)c2ccc(C)o2)cc1 (centres undefined)	i	i	i	i	i	i
OCCC1CN(Cc2cccn2-c2ccccn2)CCN1C1CCCC1 (centres undefined)	i	nt	i	nt	i	i
CC(=O)n1cc(N(C(=O)CCl)c2ccc(Cl)cc2)c2ccccc21	nt	nt	nt	nt	50	66
